The list is not random: actives were taken first. Their share in the collection is about 2.6%.
RAM network inh: blocks the yeast RAM network. S. cerevisiae dse1pr::URA3 reporter, 5-FOA growth OD615, 2 d; analog-sensitive cbk1-as2 kinase mutant strain. inhibition, % at 50 µM. hit rate 1.8% among 190,000;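 active = inhibition above a set limit, 3 SD over mean compound inhibition, cut at about 8.4% in these data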;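 note: 0% = DMSO-only wells with no growth and 100% = 10 µM 1-NA-PP1 full growth; inhibition rescues growth on 5-FOA so higher OD means more RAM inhibition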
Yeast growth inh: reduces growth of yeast BB579 in restrictive medium | hit rate 0.51% among 140,000 | inhibition, % at 10 µM | S. cerevisiae BB579 growth, OD615, 48 h | AID 804;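 active = inhibition above a set limit, 3 SD over the mean compound inhibition, cut at about 44% in these data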
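Material: Saccharomyces cerevisiae DeaD strain BB579, replicative lifespan model yeast; buffer or medium: CSMM-D restrictive synthetic medium containing dextrose (glucose); compound: 10 µM single dose, DMSO 0.25%; timing: 48 h compound exposure at 30 °C after 4 h preincubation; signal: turbidity as optical density at 615 nm; benchmarks: positive control amphotericin B 10 µg/mL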
Yeast life ext: extends the lifespan of yeast; inhibition of the nicotinamide effect, % at 10 µM; S. cerevisiae growth with nicotinamide, OD615; deaD strain in restrictive glucose medium; hit rate 0.68% among 130,000;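 active = inhibition above a set limit, placed 3 SD over the median of all compounds, cut at about 26% in these data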;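 note: 0% = nicotinamide-treated wells and 100% = cells grown without nicotinamide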
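System: DeaD-strain S. cerevisiae / Buffer or medium: CSMM-D, restrictive glucose (dextrose) synthetic minimal medium / Probe or stimulus: nicotinamide, 1.5 mM, co-present with compound / Compound: one concentration, 10 µM, DMSO 0.25% / Incubation: 48 h compound exposure at 30 °C, humidified / Technique: optical density (absorbance) at 615 nm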
RAM 5-FOA: RAM network inhibition, efflux-deficient strain; 1,200 tested, under 10 active; S. cerevisiae efflux-deficient reporter strain, 5-FOA growth OD615, 2 days; shares compounds with RAM network inh; max inhibition, %; call rule not given here;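 note: plate controls were vehicle for no effect and reference inhibitor for full effect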
* hit, by the source's call; . = no result given.

SMILES	RAM network inh	Yeast growth inh	Yeast life ext	RAM 5-FOA
COC(=O)c1ccccc1NC(=S)NC(NC(=O)c1ccccc1[N+](=O)[O-])C(Cl)(Cl)Cl (stereo not drawn)	0	-28	-8	.
Cc1c(C#N)c(NC(=O)CCl)n(Cc2cccs2)c1C	3	.	.	.
CC(C)=CCc1c2c(c3occ(-c4ccc(O)cc4)c(=O)c3c1O)C=CC(C)(C)O2	17*	.	.	4
CN(Cc1ccccc1)S(=O)(=O)c1ccc(OCC(=O)Nc2cccc([N+](=O)[O-])c2)cc1	3	-12	-1	.
O=C1CC(c2ccco2)CC(O)=C1C=NCCN1CCN(C(=O)Nc2ccc(Cl)cc2)CC1 (stereo not drawn)	-1	-22	3	.
O=C(c1ccccc1)c1sc(N2CCCCCC2)nc1-c1ccccc1	12*	-58	2	4
COc1ccc(-c2ccc(-c3noc(-c4ccccc4OC)n3)c(OC)n2)cc1	4	-73	-8	.
CCCN(CC1CC1)C(=O)COC(=O)c1ccc(CNS(=O)(=O)c2ccc(F)c(Cl)c2)cc1	12*	-11	3	1
CCOC(=O)C1=NNC2(c3ccccc3)C(=O)N(c3cccc(Br)c3)C(=O)C12 (stereo not drawn)	0	-62	2	.
CCCCCC(=O)NNC(=O)c1c(O)c2ccccc2n(CC)c1=O	3	.	.	.
COc1ccccc1OCCNS(=O)(=O)c1ccc2oc3ccccc3c2c1	15*	-10	3	5
Cc1ccc(F)cc1NC(=O)c1cnccn1	0	.	.	.
COc1ccc(O)c(C(=O)c2cnn(-c3ccccn3)c2)c1	8	.	.	.
CCOc1ccc(C2C(C#N)=C(N)Oc3cc(C)n(CCN(C)C)c(=O)c32)cc1OCC (stereo not drawn)	1	-18	-2	.
CCOc1ccc(S(=O)(=O)N(C)c2ccc(OCC(=O)OCc3c(C)noc3C)cc2)cc1	12*	-65	-6	2
CCOc1cccc(-c2nnc(SCC(=O)Nc3cc(OC)cc(OC)c3)n2N)c1	1	-51	-11	.
CCC(=O)N1N=C(c2ccc(NS(C)(=O)=O)cc2)CC1c1ccc(N(C)C)cc1 (stereo not drawn)	1	.	.	.
CCN(CC)S(=O)(=O)c1cc(NC(=O)CCNC(=O)c2ccccc2Cl)ccc1C	2	-14	3	.
Cn1cnnc1SCC(=O)c1cc2ccccc2oc1=O	0	-44	-5	.
CCC(C)C(NC(=O)OC(C)(C)C)C(=O)NC(C)C(N)=O (stereo not drawn)	0	.	.	.
O=C(O)c1ccccc1-c1csc(-c2ccccc2)n1	-1	.	.	.
Cc1cc(C)cc(NC(=S)NN)c1	2	.	.	.
CN1CCN(S(=O)(=O)c2ccc(N3CCc4ccccc4C3)nc2)CC1	0	.	.	.
O/N=C/C1=C(Cl)c2ccccc2CC1	-1	.	.	.
O=Cc1s/c(=N\S(=O)(=O)c2ccccc2)n(CCCCl)c1Cl	4	.	.	.
SMILES	RAM network inh	Yeast growth inh	Yeast life ext	RAM 5-FOA
CCCCSc1nnc([C@H](CC(C)C)NC(=O)OC(C)(C)C)o1	16*	12	-11	2
COc1ccc(CSCC(=O)Nc2ccc(S(=O)(=O)N3CCCCCC3)cc2)cc1	14*	-56	6	1
C=CC(C)(C)c1cc2cc3ccoc3cc2oc1=O	0	-41	-6	.
CCCN(CCC)C(=O)c1ccc2c(=O)n(Cc3ccco3)c(=S)[nH]c2c1	25*	.	.	1
Cc1ccc(C(=O)c2ccccc2C(=O)OCC(=O)NCCc2ccc(Cl)cc2Cl)cc1	15*	-73	10	3
Cc1nn(Cc2c(Cl)cccc2Cl)c(C)c1NC(=O)Cn1nc([N+](=O)[O-])c(Cl)c1C	13*	-18	5	2
COc1ccc(-c2ccc(-c3noc(C4CCCCC4)n3)c(OC)n2)cc1	16*	-33	-13	5
O=C1CC(c2ccccc2)CC(O)=C1C=Nc1ccccc1 (stereo not drawn)	1	.	.	.
CC(=O)Nc1ccc(NC(=O)C2CC(=O)N(c3ccccc3Cl)C2)cc1 (stereo not drawn)	0	.	.	.
O=C(C(Sc1ccccc1)c1ccccc1)N1CCN(c2ccccc2)CC1 (stereo not drawn)	21*	-34	12	2
Cc1ccc(NC(=O)c2oc3ccc(S(=O)(=O)N4CCC5(CC4)OCCO5)cc3c2C)cc1C	12*	-45	14	1
C=CCn1c(C)cc(C(=O)CSc2nc3ccccc3[nH]2)c1C	4	-54	-16	.
Cc1[nH][nH]c(=O)c1C=NCc1cccs1	1	.	.	.
O=C(c1cc(COc2ccc(F)cc2Cl)on1)N1CCCC(c2ccccc2)C1 (stereo not drawn)	13*	.	.	4
COc1ccc(NC(=O)N2CCCC(c3nc(-c4ccc(OC)cc4)no3)C2)cc1 (stereo not drawn)	1	.	.	.
CC(Cc1ccccn1)NC(=O)CCc1nnc(C2CCCCC2)o1 (stereo not drawn)	0	.	.	.
CC(C)CC(NC(=O)C(CO)NC(=O)C1CCC(=O)N1)C(N)=O (stereo not drawn)	2	.	.	.
COc1ccc(N2CCN(c3oc(COc4ccc(Cl)cc4)nc3C#N)CC2)cc1	13*	-13	-8	5
Cc1cc(-c2ccccc2)c2c(=O)[nH][nH]c2n1	-1	29	7	.
N#Cc1c(SCc2ccccc2)nc(N2CCOCC2)c2c1CCCC2	15*	-17	-1	4
CCOc1ccccc1NC(=O)CNS(=O)(=O)c1ccc2nc(C)sc2c1	4	.	.	.
CC(C)C(=O)Nc1cc(C(F)(F)F)ccc1-n1ccnc1	0	.	.	.
Cc1ccccc1Cn1c(-c2cncs2)nc2ccccc21	0	-71	-8	.
CCOC(=O)c1sc(N)c(C(=O)Nc2ccccc2OC)c1C	4	.	.	.
COc1cc(CNn2c(C)n[nH]c2=S)cc(Cl)c1OCc1ccccc1	13*	-26	-2	2
SMILES	RAM network inh	Yeast growth inh	Yeast life ext	RAM 5-FOA
COc1cc(Cl)ccc1NC(=O)COc1ccccc1C(=O)NN	0	.	.	.
CCOC(=O)c1cc(C(C)C)sc1NC(=O)COC(=O)CCS(=O)(=O)c1ccccc1	13*	-29	3	2
O=C(CCl)Nc1ccccc1C(=O)c1ccccc1	0	.	.	.
O=Cc1ccccc1Oc1nc(N2CCOCC2)nc(N2CCOCC2)n1	2	.	.	.
CN=c1scc(-c2ccccc2F)n1/N=C/c1ccc(O)c(O)c1O	-1	.	.	.
Cc1cc(Br)ccc1OCCCCN1CCC(C)CC1	2	-10	-4	.
C/C(CC1CC2=C(CC1(C)C)C(C)(C)CCC2)=N\NC(N)=S (stereo not drawn)	13*	13	-2	1
N[C@@H](Cc1ccc(O)c(I)c1)C(=O)O	2	-18	1	.
CCn1c(=O)c(C(=O)NC(C)C)c(O)c2ccccc21	1	-39	-12	.
Cc1ccn2c(-c3n[nH]c(=S)n3C)c(C)nc2c1	2	-34	4	.
O=C(Nc1ccc([N+](=O)[O-])cc1)Nc1ccc(N2CCOCC2)c2nonc12	1	.	.	.
CN(C)c1ccc(N=C/C=C2/N(C)c3ccccc3C2(C)C)cc1	1	-1	-1	.
COc1ccc(/C=C/C(=O)OCC(=O)NCCC2=CCCCC2)cc1S(=O)(=O)N1CCOCC1	2	.	.	.
CCCCCCN1C=C/C(=C\C=C(C#N)C#N)c2ccccc21	17*	-22	15	4

Screens: PubChem, SRMLSC
